# According to ChEMBL document CHEMBL1122649, “3-Alkyl-2-aryl-3H-naphth[1,2-d]imidazoles, a novel class of nonacidic antiinflammatory agents” (J Med Chem, 1984):
# How the values were obtained:
# Rattus norvegicus [1] = assay: Antiinflammatory activity measured as the percentage inhibition of edema in carrageenan induced rat paw after peroral administration of 200 mg/kg of compound; type: functional; conditions: route oral
# Outline: (§1)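 Female Wistar rats (120–150 g), 10 per dose, dosed orally with an aqueous suspension in 0.5% methocel (10 mL/kg) 1 h before 0.05 mL of 1% carrageenin in saline was injected into the right hind paw aponeurosis. Paw volume was read plethysmographically at injection and 4 h later. Inhibition is given relative to vehicle controls. Screening dose 200 mg/kg; 100 mg/kg was tested when inhibition exceeded 30%. Student's t test.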
# Rattus norvegicus [2] = assay: (§2) Compound was evaluated for its antiinflammatory activity by adjuvant-induced polyarthritis test in rats at a dosage of 200 mg/kg administered orally; type: functional; set-up: unit not given beside the values; conditions: route oral
# Outline: (§3)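 Female Wistar rats (130–150 g), 8 per dose. Killed Mycobacterium butyricum (0.6 mg in 0.1 mL mineral oil) was injected into the right hind plantar aponeurosis. Oral dosing in 0.5% methocel, once daily, curative scheme from day 14 to day 27. Read-outs: percent change in hind-paw volume versus controls; Newbould 0–4 lesion scores for front paws, tail and ears; plasma inflammation units by nephelometric turbidity before and after 30 min at 56 °C on day 27.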
# Rattus norvegicus [3] = assay: Compound was evaluated for its gastroulcerogenic effect in rats at a peroral dose of 200 mg/kg, P<0.05.; type: functional; conditions: route oral
# Rattus norvegicus [4] = assay: Antiinflammatory activity was measured as the percentage inhibition of edema in carrageenan induced rat paw after peroral administration of 100 mg/kg of compound; type: functional; conditions: route oral; outline: as §1
# Rattus norvegicus [5] = species: Rattus norvegicus; assay: Compound was evaluated for its analgesic activity by Randall-Selitto test in comparison with that of Aspirine; type: functional
# Outline: (§4)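 Randall–Selitto pain threshold, measured on the inflamed right hind paw of male Wistar rats (170–200 g), 10 per dose. Edema was induced with 0.1 mL of 20% yeast suspension in saline. Oral dosing in 0.5% methocel (10 mL/kg), highest dose one-fifth of LD50, then scaling down through 100, 50, 20, 10, 5 and 2 mg/kg. Threshold read before dosing, then hourly for 6 h. Potency expressed relative to aspirin = 1.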
# Rattus norvegicus [6] = assay: as §2; type: functional; conditions: route oral; outline: as §3
# Rattus norvegicus [7] = assay: Compound was evaluated for its antiinflammatory activity in the cotton pellet induced granuloma(CPG) in normal rats at the dose 200 mg/kg p.o.; type: functional; conditions: route oral
# Outline: (§5)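 Male Wistar rats (150–180 g), 7 per group. Two sterile 50 mg cotton pellets were implanted subcutaneously in the interscapular region under ether. Oral dosing in 0.5% methocel (10 mL/kg) daily for 6 days, starting 6 h after surgery. Animals were killed 24 h after the last dose; pellets with granuloma were dried 24 h at 80 °C. Percent inhibition versus vehicle controls.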
# Rattus norvegicus [8] = species: Rattus norvegicus; assay: Compound was evaluated for its antipyretic activity by antipyresis effect in comparison with that of Aspirin.; type: functional
# Outline: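 Male Sprague-Dawley rats (120–150 g), 6 per dose, starved 18 h and kept at 24 °C; rats above 38 °C were excluded. Fever was induced by subcutaneous 1 mL of filtered 5% peptone preincubated 48 h at 37 °C. Oral doses as in the analgesic test (top dose one-fifth of LD50, stepping down). Rectal thermocouple readings from 4 h after injection, then hourly for 4 h. Activity relative to aspirin = 1.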
# Rattus norvegicus [9] = assay: (§6) Compound was evaluated for its antiinflammatory activity by adjuvant-induced polyarthritis test in rats at a dosage of 100 mg/kg administered orally; type: functional; conditions: route oral; outline: as §3
# Rattus norvegicus [10] = assay: as §6; type: functional; set-up: unit not given beside the values; conditions: route oral; outline: as §3
# Rattus norvegicus [11] = assay: Compound was evaluated for its gastroulcerogenic effect in rats at a peroral dose of 200 mg/kg; type: functional; conditions: route oral
# Rattus norvegicus [12] = assay: Compound was evaluated for its antiinflammatory activity by adjuvant-induced polyarthritis test in rats at a dosage of 50 mg/kg administered orally; type: functional; conditions: route oral; outline: as §3
# Rattus norvegicus [13] = assay: Compound was evaluated for its antiinflammatory activity in the cotton pellet induced granuloma(CPG) in normal rats at the dose 50 mg/kg p.o.; type: functional; conditions: route oral; outline: as §5
# Rattus norvegicus [14] = assay: Compound was evaluated for its antiinflammatory activity in the cotton pellet induced granuloma(CPG) in normal rats at the dose 100 mg/kg p.o.; type: functional; conditions: route oral; outline: as §5
# Rattus norvegicus [15] = assay: Compound was evaluated for its antiinflammatory activity in the cotton pellet induced granuloma(CPG) in normal rats at the dose 3 mg/kg p.o.; conditions: po, read-out: Inhibition
# Rattus norvegicus [16] = assay: Compound was evaluated for its antiinflammatory activity by adjuvant-induced polyarthritis test in rats at a dosage of 1 mg/kg administered orally; type: functional; conditions: route oral; outline: as §3
# Rattus norvegicus [17] = assay: Compound was evaluated for its antiinflammatory activity in the cotton pellet induced granuloma (CPG) in normal rats at the dose 200 mg/kg p.o.; type: functional; conditions: route oral; outline: as §5
# Rattus norvegicus [18] = species: Rattus norvegicus; assay: Compound was evaluated for its analgesic activity by Randall-Selitto test in comparison with that of Aspirin; type: functional; outline: as §4
Structure (SMILES),inhibition in vivo at 200 mg/kg (Rattus norvegicus [1]),inhibition in vivo at 100 mg/kg (Rattus norvegicus [4]),Activity (Rattus norvegicus [5]),Activity (Rattus norvegicus [8]),also measured
COc1ccc(-c2nc3c4ccccc4ccc3n2CC(C)C)cc1,30%,–,–,–,–
CCn1c(-c2ccc(OC)cc2)nc2c3ccccc3ccc21,52%,49%,1.1,2.9,Mean volume of hind paws (Rattus norvegicus [2]): 21; Ulcerogenic index (Rattus norvegicus [3]): 0.09; Arthritis scores (Rattus norvegicus [6]): 21; Inflammation units (Rattus norvegicus [6]): 35; inhibition in vivo at 200 mg/kg (Rattus norvegicus [7]): 31%
C=Cn1c(-c2ccc(OC)cc2)nc2c3ccccc3ccc21,58%,48%,1.1,6.9,Arthritis scores (Rattus norvegicus [9]): 39; Inflammation units (Rattus norvegicus [9]): 61; Mean volume of hind paws (Rattus norvegicus [10]): 34; Ulcerogenic index (Rattus norvegicus [11]): 0.3; inhibition in vivo at 200 mg/kg (Rattus norvegicus [7]): 31%
CCCCC1C(=O)N(c2ccccc2)N(c2ccccc2)C1=O [PHENYLBUTAZONE],–,–,6.5,4,Ulcerogenic index (Rattus norvegicus [3]): 1.4; Arthritis scores (Rattus norvegicus [12]): 58; Inflammation units (Rattus norvegicus [12]): 68; Mean volume of hind paws (Rattus norvegicus [12]): 45; inhibition in vivo at 50 mg/kg (Rattus norvegicus [13]): 38%
CCOc1ccc(-c2nc3c4ccccc4ccc3n2C)cc1,45%,37%,0.3,2.2,Mean volume of hind paws (Rattus norvegicus [2]): 25; Ulcerogenic index (Rattus norvegicus [3]): 0.21; Arthritis scores (Rattus norvegicus [6]): 43; Inflammation units (Rattus norvegicus [6]): 60; inhibition in vivo at 200 mg/kg (Rattus norvegicus [7]): 40%
Cn1c(-c2ccc[nH]2)nc2c3ccccc3ccc21,1%,–,–,–,–
COc1ccc(-c2nc3c4ccccc4ccc3n2C2CCCCC2)cc1,16%,–,–,–,–
Cc1cc(-c2nc3c4ccccc4ccc3n2C)ccc1N(C)C,69%,64%,2.8,10.5,Arthritis scores (Rattus norvegicus [9]): 69; Inflammation units (Rattus norvegicus [9]): 84; inhibition in vivo at 100 mg/kg (Rattus norvegicus [14]): 38%; Mean volume of hind paws (Rattus norvegicus [10]): 42; Ulcerogenic index (Rattus norvegicus [11]): 0.21
CCC(C)n1c(-c2ccc(OC)cc2)nc2c3ccccc3ccc21 (stereo not given),18%,–,–,–,–
COc1ccc2c(c1)c(CC(=O)O)c(C)n2C(=O)c1ccc(Cl)cc1 [INDOMETHACIN],–,–,34,15.4,inhibition in vivo at 3 mg/kg (Rattus norvegicus [15]): 41%; Ulcerogenic index (Rattus norvegicus [3]): 1.5; Arthritis scores (Rattus norvegicus [16]): 65; Inflammation units (Rattus norvegicus [16]): 82; Mean volume of hind paws (Rattus norvegicus [16]): 52
Cn1c(-c2ccccc2O)nc2c3ccccc3ccc21,1%,–,–,–,–
COc1ccc(-c2nc3c4ccccc4ccc3n2CCO)cc1,11%,–,–,–,–
Cl.Cn1c(-c2ccccn2)nc2c3ccccc3ccc21,24%,–,–,–,–
Cn1c(-c2cccc(Cl)c2)nc2c3ccccc3ccc21,7%,–,–,–,–
COc1ccc(-c2nc3c4ccccc4ccc3n2C)cc1,53%,41%,–,1,Mean volume of hind paws (Rattus norvegicus [2]): 33; Ulcerogenic index (Rattus norvegicus [3]): 0.31; inhibition in vivo at 200 mg/kg (Rattus norvegicus [17]): 40%; Arthritis scores (Rattus norvegicus [6]): 40; Inflammation units (Rattus norvegicus [6]): 46; Activity (Rattus norvegicus [18]): 1.2
CCCn1c(-c2ccc(OC)cc2)nc2c3ccccc3ccc21,20%,–,–,–,–
COc1ccc(-c2nc3c4ccccc4ccc3n2C2CC2)cc1,56%,53%,0.7,0.8,Ulcerogenic index (Rattus norvegicus [11]): 0.29; inhibition in vivo at 200 mg/kg (Rattus norvegicus [7]): 11%
COc1ccc(-c2nc3c4ccccc4ccc3n2C(C)CO)cc1 (stereo not given),35%,31%,–,–,–
C=C(C)n1c(-c2ccc(OC)cc2)nc2c3ccccc3ccc21,58%,54%,–,–,Arthritis scores (Rattus norvegicus [9]): 70; Inflammation units (Rattus norvegicus [9]): 68; Mean volume of hind paws (Rattus norvegicus [10]): 38
COc1ccc(-c2nc3c(ccc4ccccc43)[nH]2)cc1,10%,–,–,–,–
COc1cccc(-c2nc3c4ccccc4ccc3n2C)c1,21%,–,–,–,–
CC(=O)Nc1ccc(-c2nc3c4ccccc4ccc3n2C)cc1,35%,29%,–,–,–
